The results in this text go back to ChEMBL document CHEMBL4028879, “Structure-Activity Relationship Studies of Pyrimido[5,4-b]indoles as Selective Toll-Like Receptor 4 Ligands” (J Med Chem, 2017).

In data set [1] the test system is Mus musculus. In words: Immunostimulatory activity in wild type C57BL/6 mouse assessed as induction of IL-6 levels in serum at 20 nmol, iv measured at 3 hrs post dose by Luminex beads assay. Type of data set: functional, organism-based. The method, boiled down: (§1)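 Seven- to nine-week-old wild-type C57BL/6 mice (n = 6) injected iv with 20 nmol/animal in 0.1% DMSO in saline. Sera collected 3 h after injection; IL-6, IP-10 and KC quantified by Luminex bead assay, detection limit 2.56 pg/mL. Kruskal–Wallis test with Dunn's post hoc test.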

Data set [2] deals with T1, Toll-like receptor 4 (Mus musculus) (UniProt Q9QUK6).
T1 sequence (whole entry): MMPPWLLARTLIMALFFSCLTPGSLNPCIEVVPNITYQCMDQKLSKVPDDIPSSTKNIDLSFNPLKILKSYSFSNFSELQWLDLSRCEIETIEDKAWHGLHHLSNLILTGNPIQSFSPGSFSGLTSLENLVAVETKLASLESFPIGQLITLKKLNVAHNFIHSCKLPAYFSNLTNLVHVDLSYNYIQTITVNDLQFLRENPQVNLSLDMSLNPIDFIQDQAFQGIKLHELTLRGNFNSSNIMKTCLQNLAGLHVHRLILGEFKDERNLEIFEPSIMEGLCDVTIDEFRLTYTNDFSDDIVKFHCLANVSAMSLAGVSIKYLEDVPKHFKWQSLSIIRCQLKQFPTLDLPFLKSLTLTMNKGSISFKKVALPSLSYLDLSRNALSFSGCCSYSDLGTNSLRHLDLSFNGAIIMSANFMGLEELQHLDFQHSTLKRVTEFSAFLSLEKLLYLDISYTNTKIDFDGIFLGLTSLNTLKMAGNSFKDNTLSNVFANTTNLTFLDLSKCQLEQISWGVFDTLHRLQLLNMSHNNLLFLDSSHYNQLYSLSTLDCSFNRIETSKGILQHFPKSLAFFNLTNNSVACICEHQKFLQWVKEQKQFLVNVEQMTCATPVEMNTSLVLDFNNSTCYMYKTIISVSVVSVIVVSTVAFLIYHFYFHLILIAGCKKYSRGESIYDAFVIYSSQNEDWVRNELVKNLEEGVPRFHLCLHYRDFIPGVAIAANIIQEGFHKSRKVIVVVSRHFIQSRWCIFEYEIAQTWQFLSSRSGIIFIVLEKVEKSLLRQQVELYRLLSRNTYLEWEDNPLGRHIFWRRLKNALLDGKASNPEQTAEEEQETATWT
Briefly: Agonist activity at TLR4 in C57BL/6 mouse primary BMDC assessed as induction of CCL5 release at 0.1 to 10 uM after 18 hrs by ELISA. The method, boiled down:
(§2)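 BMDC from C57BL/6 mice, 1 × 10⁵ cells/well in RPMI 1640 with 10% FBS and penicillin/streptomycin. Graded doses for 18 h at 37°C, 5% CO₂. IL-6 or CCL5 in supernatants measured by ELISA, detection limit 15 pg/mL. Positive control ultrapure LPS-EB 10 ng/mL. Significance by two-way ANOVA with Dunnett's post hoc test.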
(In general: An ELISA detects its analyte on a solid surface through an enzyme-linked reagent.)

Data set [3] addresses T2, Toll-like receptor 4 (Homo sapiens, UniProt O00206). In words: Agonist activity at human TLR4 expressed in HEK293 blue cells assessed as induction of NF-kappaB activation-mediated SEAP production after 20 to 24 hrs by colorimetric assay. Format: cell-based. The method, boiled down: (§3)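 HEK-Blue cells expressing human or mouse TLR4, 2.5 × 10⁴/well in DMEM with 10% FBS, pyruvate, glutamine and antibiotics. Graded doses from 20 mM DMSO stocks, final DMSO 0.05%. Supernatants harvested after 20–24 h; SEAP read by colorimetric substrate at 630 nm. EC50 taken as the concentration giving 50% of maximal activation. LPS 100 ng/mL served as positive control.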

In data set [4] the target is T1, Toll-like receptor 4 (Mus musculus). In words: Agonist activity at TLR4 in C57BL/6 mouse BMDC assessed as induction of IL-6 release at 0.1 to 10 uM after 18 hrs by ELISA. An outline of the steps: as §2
Data set [5] deals with T2, Toll-like receptor 4. Briefly: Agonist activity at TLR4 in human PBMC assessed as induction of IL-6 release at 0.1 to 10 uM after 18 hrs by ELISA. The method, boiled down: (§4)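 PBMC isolated from blood-bank buffy coats, 1 × 10⁶/mL, stimulated with graded compound doses for 18 h at 37°C, 5% CO₂. IL-6 and IL-8 in supernatants measured by ELISA. Data are mean ± SEM, representative of three independent experiments. Two-way ANOVA with Dunnett's post hoc test.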

In data set [6] the target is T2, Toll-like receptor 4. In words: Agonist activity at human TLR4 expressed in HEK293 blue cells assessed as induction of NF-kappaB activation-mediated SEAP production by measuring AUC after 20 to 24 hrs by colorimetric assay relative to N-cyclohexyl-2-(5-methyl-4-oxo-3-phenyl-4,5-dihydro-3H-pyrimido[5,4-b]indol-2-ylthio)acetamide. Format: cell-based.
Data set [7] addresses T2, Toll-like receptor 4. Briefly: Agonist activity at TLR4 in human PBMC assessed as induction of IL-8 release at 0.1 to 10 uM after 18 hrs by ELISA. The method, boiled down:
as §4

Data set [8] concerns the target T1, Toll-like receptor 4 (Mus musculus). Briefly: Agonist activity at mouse TLR4 expressed in HEK293 blue cells assessed as induction of NF-kappaB activation-mediated SEAP production by measuring AUC after 20 to 24 hrs by colorimetric assay relative to N-cyclohexyl-2-(5-methyl-4-oxo-3-phenyl-4,5-dihydro-3H-pyrimido[5,4-b]indol-2-ylthio)acetamide. Format: cell-based.

The target of data set [9] is T3, Toll-like receptor 4 (Mus musculus, UniProt Q9QUK6).
T3 sequence (Q9QUK6 whole entry): T1 sequence (whole entry)
Briefly: Agonist activity at mouse TLR4 expressed in HEK293 blue cells assessed as induction of NF-kappaB activation-mediated SEAP production after 20 to 24 hrs by colorimetric assay. Type of data set: cell-based. The method, boiled down:
as §3

A further data set relates to HepG2. Briefly: Cytotoxicity against human HepG2 cells assessed as reduction in cell viability at 5 uM after 18 hrs by MTT assay. Type of data set: cell-based. Particulars: hepg2, 18 h. The method, boiled down: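 HepG2 cells, 1 × 10⁴/well, exposed overnight (18 h) to 5 μM compound. MTT 0.5 mg/mL then added for six or more hours, followed by lysis and absorbance reading. Mean ± SEM of representative data from three independent experiments.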
For orientation: Tetrazolium assays rely on reduction of a dye to a coloured formazan, in cell work by metabolically active cells.

Data set [10] concerns Mus musculus. Briefly: Immunostimulatory activity in wild type C57BL/6 mouse assessed as induction of keratinocyte chemo-attractant levels in serum at 20 nmol, iv measured at 3 hrs post dose by Luminex beads assay. Format: functional, organism-based. The method, boiled down: as §1
Data set [11] in a line: Cytotoxicity against C57BL/6 mouse primary BMDC assessed as cell viability at 5 uM after 18 hrs by MTT assay relative to control. Format: cell-based. Particulars: primary BMDC (bone marrow-derived dendritic cells), read-out: Activity.
The subject of data set [12] is Mus musculus. In words: Immunostimulatory activity in wild type C57BL/6 mouse assessed as induction of IP-10 levels in serum at 20 nmol, iv measured at 3 hrs post dose by Luminex beads assay. Format: functional, organism-based. The method, boiled down:
as §1

Data set [13] has as its target T1, Toll-like receptor 4 (Mus musculus). In words: Agonist activity at TLR4 in C57BL/6 mouse primary BMDC assessed as induction of IL-6 release at 5 uM after 18 hrs by ELISA relative to N-cyclohexyl-2-(5-methyl-4-oxo-3-phenyl-4,5-dihydro-3H-pyrimido[5,4-b]indol-2-ylthio)acetamide.

SMILES strings stand for the structures. Calls of active or inactive are those of the source. The calls are words filed in the database; no cut-off is given here. A value given as a limit tells only on which side of the number the result lay.

T2 sequence (O00206 whole entry): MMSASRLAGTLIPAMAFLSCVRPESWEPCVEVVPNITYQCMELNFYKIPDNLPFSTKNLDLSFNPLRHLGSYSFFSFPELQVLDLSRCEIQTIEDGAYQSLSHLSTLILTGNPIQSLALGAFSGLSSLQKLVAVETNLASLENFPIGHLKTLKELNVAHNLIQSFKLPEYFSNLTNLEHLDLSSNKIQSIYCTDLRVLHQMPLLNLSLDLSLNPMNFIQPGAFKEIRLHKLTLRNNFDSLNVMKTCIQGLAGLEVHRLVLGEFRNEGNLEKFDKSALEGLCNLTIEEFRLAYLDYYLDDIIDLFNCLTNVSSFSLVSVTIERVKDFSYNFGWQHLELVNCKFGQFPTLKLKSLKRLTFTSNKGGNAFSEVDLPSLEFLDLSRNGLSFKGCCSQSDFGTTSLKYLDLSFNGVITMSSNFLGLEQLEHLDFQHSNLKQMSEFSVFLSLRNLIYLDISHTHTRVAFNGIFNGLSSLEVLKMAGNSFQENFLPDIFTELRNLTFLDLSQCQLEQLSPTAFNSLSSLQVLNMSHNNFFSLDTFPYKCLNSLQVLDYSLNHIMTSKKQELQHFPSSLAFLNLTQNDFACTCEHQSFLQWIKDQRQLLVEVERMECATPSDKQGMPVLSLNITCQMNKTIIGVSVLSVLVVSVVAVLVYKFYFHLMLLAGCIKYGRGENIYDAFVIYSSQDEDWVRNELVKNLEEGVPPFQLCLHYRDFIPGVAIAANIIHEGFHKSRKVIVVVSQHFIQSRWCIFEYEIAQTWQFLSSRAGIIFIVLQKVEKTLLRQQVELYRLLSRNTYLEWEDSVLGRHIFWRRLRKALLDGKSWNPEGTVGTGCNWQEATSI

In general, EC50 refers to the concentration that produces a half-maximal response. Regarding `Cn1c2ccc(-c3ccccc3)cc2c2nc(SCC(=O)NC3CCCCC3)n(-c3ccccc3)c(=O)c21`, the outcome (in the data set on Mus musculus [1]; in data set [2]; in data set [4]; on Toll-like receptor 4 [5]; on Toll-like receptor 4 [7]; in the data set with Mus musculus [10]) was Active. Further, in the data set with Mus musculus [12], the outcome was Active. The 50% effective concentration (EC50) turned out to be 0.43 µM at Toll-like receptor 4 [3] and 0.82 µM at Toll-like receptor 4 [9]. Besides, the Activity was 1560% at Toll-like receptor 4 [6], 223% in data set [8], “Non-Toxic” in the data set with HepG2 and 123% in data set [13]. In data set [11], the viability at 18 h, 5 µM turned out to be 93%.

With `Cn1c2c(c3nc(SCC(=O)NC4CCCCC4)n(-c4ccccc4)c(=O)c31)CCCCC2`, the outcome (in the data set with Mus musculus [1]; in data set [2]; in data set [4]; in the data set on Mus musculus [10]; with Mus musculus [12]) was Active. For the same compound, the concentration giving a half-maximal response (EC50) on Toll-like receptor 4 [3] was above 10 µM; on Toll-like receptor 4 [9], 8.8 µM. In addition, the Activity at Toll-like receptor 4 [6] was 46%; in [8], 44%; in the data set with HepG2 it was “Non-Toxic”; in data set [13], 93%. In addition, the viability at 18 h, 5 µM in data set [11] worked out at 95%.

As to `Cn1c2ccccc2c2nc(SCC(=O)NC3CCCCC3)n(-c3ccccc3)c(=O)c21`, the result (in the data set on Mus musculus [1]; in [2]; in [4]; on Toll-like receptor 4 [5]; at Toll-like receptor 4 [7]; with Mus musculus [10]) was Active. For the same compound, in the data set with Mus musculus [12], the result was Active. Also, the figures for the concentration giving a half-maximal response (EC50) on Toll-like receptor 4 [3] and at Toll-like receptor 4 [9] were 8.26 µM and 3.17 µM, respectively. Further, the Activity result with HepG2 is recorded as “Non-Toxic”. The viability at 18 h, 5 µM in [11] fell in the range of 97 to 106%.

On to `Cn1c2ccccc2c2nc(OCC(=O)NC3CCCCC3)n(-c3ccccc3)c(=O)c21`, for which the EC50 on Toll-like receptor 4 [3] and at Toll-like receptor 4 [9] was above 10 µM throughout. Further, the Activity worked out at 9% at Toll-like receptor 4 [6], 1% in data set [8] and 0% in data set [13]. For the same compound, in data set [11], the viability at 18 h, 5 µM worked out at 58%.

Regarding `O=C(CCCSc1nc2c([nH]c3ccccc32)c(=O)n1-c1ccccc1)NC1CCCCC1`, the 50% effective concentration (EC50) on Toll-like receptor 4 [3] and on Toll-like receptor 4 [9] was above 10 µM throughout. For the same compound, the Activity at Toll-like receptor 4 [6] was 8%; in data set [8] it was 2%; in [13], 0%. Besides, the viability at 18 h, 5 µM in data set [11] came to 70%.

For `Cc1[nH]c2c(=O)n(-c3ccccc3)c(SCC(=O)NC3CCCCC3)nc2c1C`, the concentration giving a half-maximal response (EC50) on Toll-like receptor 4 [3] and at Toll-like receptor 4 [9] was above 10 µM in each case. Besides, the Activity on Toll-like receptor 4 [6] stood at 18%; in [8], 28%; in data set [13] it was 78%. Moreover, in data set [11], the viability at 18 h, 5 µM amounted to 70%.

With `C#Cc1ccc2c(c1)c1nc(SCC(=O)NC3CCCCC3)n(-c3ccccc3)c(=O)c1n2C`, the half-maximal effective concentration (EC50) amounted to 3.27 µM at Toll-like receptor 4 [3] and 2.74 µM on Toll-like receptor 4 [9]. Besides, the Activity turned out to be 107% on Toll-like receptor 4 [6], 92% in data set [8] and 92% in [13]. Moreover, in [11], the viability at 18 h, 5 µM stood at 81%.

In the case of `Cn1c2ccc(-c3ccc4ccccc4c3)cc2c2nc(SCC(=O)NC3CCCCC3)n(-c3ccccc3)c(=O)c21`, the outcome (in data set [2]; in data set [4]; on Toll-like receptor 4 [5]; on Toll-like receptor 4 [7]) was Active. Moreover, the EC50 is 0.92 µM at Toll-like receptor 4 [3] and 2.01 µM on Toll-like receptor 4 [9]. Moreover, the Activity is 1300% at Toll-like receptor 4 [6], 78% in [8], “Non-Toxic” in the data set with HepG2 and 137% in data set [13]. Also, the viability at 18 h, 5 µM in data set [11] is 84%.
